According to paper PMC4642656 (Journal of Ethnopharmacology, 2015):
Read-outs that look alike come from different tables or passages of the source.

Key:
Format in all cases: cell-based
[1] = system: Plasmodium falciparum chloroquine-resistant (W2) strain; assay: Antiplasmodial assay
How it was run: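 Asexual erythrocytic-stage P. falciparum W2 was kept in continuous in vitro culture. It was tested by modified semiautomated microdilution for inhibition of [G-3H]hypoxanthine incorporation. Cells were harvested onto glass-fibre filters and counted by liquid scintillation as cpm per well at each drug concentration, expressed as % of untreated controls. IC50 was taken from nonlinear regression of the dose-response curve.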

[2] = system: Plasmodium falciparum chloroquine-sensitive (D6) strain; assay: Antiplasmodial assay; details: for IC50: Plasmodium falciparum
[3] = system: human larynx carcinoma (HEp2) cells; assay: MTT cytotoxicity assay, HEp2 cells
[4] = system: mouse breast cancer (4T1) cells; assay: MTT cytotoxicity assay, 4T1 cells
[5] = Homo sapiens, HEp-2, 48 h, read-out: IC50 HEp2, HEp2 cells, MTT, 48 h
[6] = read-out: IC50 HEp2, HEp2 cells, MTT, 48 h
[7] = Mus musculus, 4T1, 48 h, read-out: IC50 4T1, 4T1 cells, MTT, 48 h
[8] = read-out: IC50 4T1, 4T1 cells, MTT, 48 h

CC(=O)O[C@@H]1C[C@H]2C(C)(C)C(=O)C=C[C@]2(C)[C@H]2CC[C@]3(C)C(=CC[C@H]3c3ccoc3)[C@@]21C [Azadirone (1), azadirone]
IC50 ([1]; W2, read-out: IC50 W2): 29.6 ± 1 µM
IC50 ([2]; D6, read-out: IC50 D6): 23.4 ± 0.2 µM
IC50 [3, 5]: < 20 µM
IC50 [3, 6]: 12.8 µM
IC50 [4, 7]: < 20 µM
IC50 [4, 8]: 14.4 µM

CCN(CC)CCCC(C)Nc1ccnc2cc(Cl)ccc12 (stereo not shown) [Chloroquine, reference compound]
IC50 ([1]; W2, read-out: IC50 W2 (chloroquine)): 0.108 µM
IC50 ([2]; D6, read-out: IC50 D6 (chloroquine)): 0.0077 µM
SI: selectivity index [IC50 vero/IC50 (D6)] ([2]; Table 1): 5701

CC(=O)O[C@H]1C[C@@H]2[C@@]3(C)CCC(=O)C(C)(C)[C@@H]3C[C@@H](O)[C@@]2(C)C2=CC[C@@H](c3ccoc3)[C@@]21C [Mzikonone (3), mzikonone]
IC50 ([1]; W2, read-out: IC50 W2): 40.5 ± 3.7 µM
IC50 ([2]; D6, read-out: IC50 D6): 36.6 ± 0.8 µM
IC50 [3, 5]: 59.3 ± 1 µM
IC50 [4, 7]: 38.8 ± 0.4 µM

C[C@H](C[C@@H](O)[C@@H]1OC1(C)C)[C@@H]1CC[C@]2(C)C3=CC[C@H]4C(C)(C)C(=O)CC[C@]4(C)[C@H]3CC[C@@]12C [Niloticin (8), niloticin]
IC50 ([1]; W2, read-out: IC50 W2): 77 ± 5.7 µM
IC50 ([2]; D6, read-out: IC50 D6): 48.2 ± 2.3 µM
IC50 [3, 6]: 6.9 ± 0.6 µM
IC50 ([3]; read-out: IC50 HEp2, HEp2 cells, MTT, 48 h, listed as niloticin (8)): < 20 µM
IC50 [4, 7]: < 20 µM
IC50 [4, 8]: 14.5 ± 0.5 µM
